# Test system: HEK-293T
# Test: Multiplex assay against HEK293T
# Type: toxicity, cell-based
# Conditions: human
# Outline: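 Live cells were stained at seeding with Hoechst33342, BioTracker Green Microtubule Cytoskeleton Dye, MitoTracker Red and Annexin V Alexa Fluor 680, then imaged on a CQ1 microscope at 37°C and 5% CO2 after compound addition. CellPathfinder machine-learning gating split cells into Hoechst high-intensity objects or normal cells. Normal cells were split into healthy, pyknosed or fragmented nuclei, and pyknosed cells into mitotic or apoptotic. Tubulin, mitochondrial-mass and membrane-permeability phenotypes are per cents of healthy-nucleus cells.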
# [1] = 12 h, 1 µM, compound concentration 1 uM, replicate 1
# [2] = 12 h, 1 µM, compound concentration 1 uM, replicate 2
# [3] = 12 h, 10 µM, compound concentration 10 uM, replicate 1
# [4] = 12 h, 10 µM, compound concentration 10 uM, replicate 2
# [5] = 24 h, 1 µM, compound concentration 1 uM, replicate 1
# [6] = 24 h, 1 µM, compound concentration 1 uM, replicate 2
# [7] = 24 h, 10 µM, compound concentration 10 uM, replicate 1
# [8] = 24 h, 10 µM, compound concentration 10 uM, replicate 2
# [9] = 48 h, 1 µM, compound concentration 1 uM, replicate 1
# [10] = 48 h, 1 µM, compound concentration 1 uM, replicate 2
# [11] = 48 h, 10 µM, compound concentration 10 uM, replicate 1
# [12] = 48 h, 10 µM, compound concentration 10 uM, replicate 2
structure (smiles),measurement,setting,value
O=c1nc2[nH]c3ccccc3nc-2c(=O)[nH]1 [ALLOXAZINE],Population Apoptotic (%),[1],27%
same,Population Fragmented Nuclei (%),[1],8%
same,Population Healthy Nuclei (%),[1],77%
same,Population Hoechst High Intensity Objects (%),[1],8%
same,Population Membrane Permeable-Phenotype (%),[1],0%
same,Population Mitochondria Different-Phenotype (%),[1],44%
same,Population Mitotic Cells (%),[1],72%
same,Population Normal (%),[1],91%
same,Population Pyknosed Nuclei (%),[1],13%
same,Population Tubulin-Different-Phenotype (%),[1],33%
same,Total Cell Count,[1],377
same,Population Apoptotic (%),[2],44%
same,Population Fragmented Nuclei (%),[2],4%
same,Population Healthy Nuclei (%),[2],79%
same,Population Hoechst High Intensity Objects (%),[2],7%
same,Population Mitochondria Different-Phenotype (%),[2],66%
same,Population Mitotic Cells (%),[2],55%
same,Population Normal (%),[2],92%
same,Population Pyknosed Nuclei (%),[2],15%
same,Population Tubulin-Different-Phenotype (%),[2],25%
same,Total Cell Count,[2],345
same,Population Apoptotic (%),[3],40%
same,Population Fragmented Nuclei (%),[3],10%
same,Population Healthy Nuclei (%),[3],71%
same,Population Hoechst High Intensity Objects (%),[3],5%
same,Population Membrane Permeable-Phenotype (%),[3],0%
same,Population Mitochondria Different-Phenotype (%),[3],53%
same,Population Mitotic Cells (%),[3],59%
same,Population Normal (%),[3],94%
same,Population Pyknosed Nuclei (%),[3],18%
same,Population Tubulin-Different-Phenotype (%),[3],31%
same,Total Cell Count,[3],362
same,Population Apoptotic (%),[4],60%
same,Population Fragmented Nuclei (%),[4],8%
same,Population Healthy Nuclei (%),[4],70%
same,Population Hoechst High Intensity Objects (%),[4],15%
same,Population Mitochondria Different-Phenotype (%),[4],67%
same,Population Mitotic Cells (%),[4],40%
same,Population Normal (%),[4],84%
same,Population Pyknosed Nuclei (%),[4],20%
same,Population Tubulin-Different-Phenotype (%),[4],20%
same,Total Cell Count,[4],323
same,Population Apoptotic (%),[5],22%
same,Population Fragmented Nuclei (%),[5],10%
same,Population Healthy Nuclei (%),[5],76%
same,Population Hoechst High Intensity Objects (%),[5],4%
same,Population Membrane Permeable-Phenotype (%),[5],0%
same,Population Mitochondria Different-Phenotype (%),[5],24%
same,Population Mitotic Cells (%),[5],77%
same,Population Normal (%),[5],95%
same,Population Pyknosed Nuclei (%),[5],12%
same,Population Tubulin-Different-Phenotype (%),[5],19%
same,Total Cell Count,[5],504
same,Population Apoptotic (%),[6],33%
same,Population Fragmented Nuclei (%),[6],7%
same,Population Healthy Nuclei (%),[6],83%
same,Population Hoechst High Intensity Objects (%),[6],7%
same,Population Mitochondria Different-Phenotype (%),[6],41%
same,Population Mitotic Cells (%),[6],66%
same,Population Normal (%),[6],92%
same,Population Pyknosed Nuclei (%),[6],8%
same,Population Tubulin-Different-Phenotype (%),[6],12%
same,Total Cell Count,[6],391
same,Population Apoptotic (%),[7],27%
same,Population Fragmented Nuclei (%),[7],9%
same,Population Healthy Nuclei (%),[7],77%
same,Population Hoechst High Intensity Objects (%),[7],6%
same,Population Membrane Permeable-Phenotype (%),[7],0%
same,Population Mitochondria Different-Phenotype (%),[7],34%
same,Population Mitotic Cells (%),[7],72%
same,Population Normal (%),[7],93%
same,Population Pyknosed Nuclei (%),[7],12%
same,Population Tubulin-Different-Phenotype (%),[7],21%
same,Total Cell Count,[7],491
same,Population Apoptotic (%),[8],50%
same,Population Healthy Nuclei (%),[8],72%
same,Population Hoechst High Intensity Objects (%),[8],15%
same,Population Mitochondria Different-Phenotype (%),[8],48%
same,Population Mitotic Cells (%),[8],50%
same,Population Normal (%),[8],84%
same,Population Pyknosed Nuclei (%),[8],17%
same,Population Tubulin-Different-Phenotype (%),[8],16%
same,Total Cell Count,[8],371
same,Population Apoptotic (%),[9],32%
same,Population Fragmented Nuclei (%),[9],14%
same,Population Healthy Nuclei (%),[9],77%
same,Population Hoechst High Intensity Objects (%),[9],3%
same,Population Membrane Permeable-Phenotype (%),[9],1%
same,Population Mitochondria Different-Phenotype (%),[9],18%
same,Population Mitotic Cells (%),[9],67%
same,Population Normal (%),[9],96%
same,Population Pyknosed Nuclei (%),[9],8%
same,Population Tubulin-Different-Phenotype (%),[9],13%
same,Total Cell Count,[9],773
same,Population Apoptotic (%),[10],27%
same,Population Fragmented Nuclei (%),[10],11%
same,Population Healthy Nuclei (%),[10],82%
same,Population Hoechst High Intensity Objects (%),[10],4%
same,Population Membrane Permeable-Phenotype (%),[10],0%
same,Population Mitochondria Different-Phenotype (%),[10],26%
same,Population Mitotic Cells (%),[10],72%
same,Population Normal (%),[10],95%
same,Population Pyknosed Nuclei (%),[10],6%
same,Population Tubulin-Different-Phenotype (%),[10],12%
same,Total Cell Count,[10],636
same,Population Apoptotic (%),[11],29%
same,Population Fragmented Nuclei (%),[11],15%
same,Population Healthy Nuclei (%),[11],76%
same,Population Hoechst High Intensity Objects (%),[11],3%
same,Population Membrane Permeable-Phenotype (%),[11],0%
same,Population Mitochondria Different-Phenotype (%),[11],17%
same,Population Mitotic Cells (%),[11],70%
same,Population Normal (%),[11],96%
same,Population Pyknosed Nuclei (%),[11],7%
same,Population Tubulin-Different-Phenotype (%),[11],11%
same,Total Cell Count,[11],700
same,Population Apoptotic (%),[12],48%
same,Population Fragmented Nuclei (%),[12],14%
same,Population Healthy Nuclei (%),[12],78%
same,Population Hoechst High Intensity Objects (%),[12],4%
same,Population Mitochondria Different-Phenotype (%),[12],28%
same,Population Mitotic Cells (%),[12],51%
same,Population Normal (%),[12],95%
same,Population Pyknosed Nuclei (%),[12],6%
same,Population Tubulin-Different-Phenotype (%),[12],14%
same,Total Cell Count,[12],531
Nc1nc(-c2ccco2)c2cnn(Cc3ccccc3F)c2n1,Population Apoptotic (%),[1],37%
same,Population Fragmented Nuclei (%),[1],6%
same,Population Healthy Nuclei (%),[1],76%
same,Population Hoechst High Intensity Objects (%),[1],9%
same,Population Membrane Permeable-Phenotype (%),[1],0%
same,Population Mitochondria Different-Phenotype (%),[1],58%
same,Population Mitotic Cells (%),[1],62%
same,Population Normal (%),[1],90%
same,Population Pyknosed Nuclei (%),[1],16%
same,Population Tubulin-Different-Phenotype (%),[1],41%
same,Total Cell Count,[1],300
same,Population Apoptotic (%),[2],36%
same,Population Fragmented Nuclei (%),[2],5%
same,Population Healthy Nuclei (%),[2],81%
same,Population Hoechst High Intensity Objects (%),[2],11%
same,Population Mitochondria Different-Phenotype (%),[2],64%
same,Population Mitotic Cells (%),[2],63%
same,Population Normal (%),[2],88%
same,Population Pyknosed Nuclei (%),[2],13%
same,Population Tubulin-Different-Phenotype (%),[2],23%
same,Total Cell Count,[2],404
same,Population Apoptotic (%),[3],33%
same,Population Fragmented Nuclei (%),[3],7%
same,Population Healthy Nuclei (%),[3],73%
same,Population Hoechst High Intensity Objects (%),[3],8%
same,Population Membrane Permeable-Phenotype (%),[3],0%
same,Population Mitochondria Different-Phenotype (%),[3],61%
same,Population Mitotic Cells (%),[3],66%
same,Population Normal (%),[3],91%
same,Population Pyknosed Nuclei (%),[3],19%
same,Population Tubulin-Different-Phenotype (%),[3],43%
same,Total Cell Count,[3],306
same,Population Apoptotic (%),[4],40%
same,Population Fragmented Nuclei (%),[4],6%
same,Population Healthy Nuclei (%),[4],76%
same,Population Hoechst High Intensity Objects (%),[4],12%
same,Population Mitochondria Different-Phenotype (%),[4],68%
same,Population Mitotic Cells (%),[4],60%
same,Population Normal (%),[4],87%
same,Population Pyknosed Nuclei (%),[4],17%
same,Population Tubulin-Different-Phenotype (%),[4],26%
same,Total Cell Count,[4],265
same,Population Apoptotic (%),[5],30%
same,Population Fragmented Nuclei (%),[5],7%
same,Population Healthy Nuclei (%),[5],77%
same,Population Hoechst High Intensity Objects (%),[5],7%
same,Population Membrane Permeable-Phenotype (%),[5],0%
same,Population Mitochondria Different-Phenotype (%),[5],36%
same,Population Mitotic Cells (%),[5],69%
same,Population Normal (%),[5],92%
same,Population Pyknosed Nuclei (%),[5],15%
same,Population Tubulin-Different-Phenotype (%),[5],26%
same,Total Cell Count,[5],396
same,Population Apoptotic (%),[6],28%
same,Population Fragmented Nuclei (%),[6],9%
same,Population Healthy Nuclei (%),[6],81%
same,Population Hoechst High Intensity Objects (%),[6],5%
same,Population Mitochondria Different-Phenotype (%),[6],46%
same,Population Mitotic Cells (%),[6],71%
same,Population Normal (%),[6],94%
same,Population Pyknosed Nuclei (%),[6],9%
same,Population Tubulin-Different-Phenotype (%),[6],17%
same,Total Cell Count,[6],514
same,Population Apoptotic (%),[7],38%
same,Population Fragmented Nuclei (%),[7],11%
same,Population Healthy Nuclei (%),[7],67%
same,Population Hoechst High Intensity Objects (%),[7],6%
same,Population Membrane Permeable-Phenotype (%),[7],2%
same,Population Mitochondria Different-Phenotype (%),[7],52%
same,Population Mitotic Cells (%),[7],61%
same,Population Normal (%),[7],93%
same,Population Pyknosed Nuclei (%),[7],21%
same,Population Tubulin-Different-Phenotype (%),[7],31%
same,Total Cell Count,[7],334
same,Population Apoptotic (%),[8],35%
same,Population Hoechst High Intensity Objects (%),[8],10%
same,Population Membrane Permeable-Phenotype (%),[8],0%
same,Population Mitochondria Different-Phenotype (%),[8],59%
same,Population Mitotic Cells (%),[8],64%
same,Population Normal (%),[8],89%
same,Population Tubulin-Different-Phenotype (%),[8],23%
same,Total Cell Count,[8],328
same,Population Apoptotic (%),[9],32%
same,Population Fragmented Nuclei (%),[9],12%
same,Population Healthy Nuclei (%),[9],75%
same,Population Hoechst High Intensity Objects (%),[9],3%
same,Population Membrane Permeable-Phenotype (%),[9],1%
same,Population Mitochondria Different-Phenotype (%),[9],31%
same,Population Mitotic Cells (%),[9],67%
same,Population Normal (%),[9],96%
same,Population Pyknosed Nuclei (%),[9],12%
same,Population Tubulin-Different-Phenotype (%),[9],18%
same,Total Cell Count,[9],641
same,Population Apoptotic (%),[10],28%
same,Population Fragmented Nuclei (%),[10],14%
same,Population Healthy Nuclei (%),[10],78%
same,Population Hoechst High Intensity Objects (%),[10],4%
same,Population Mitochondria Different-Phenotype (%),[10],21%
same,Population Mitotic Cells (%),[10],71%
same,Population Normal (%),[10],95%
same,Population Pyknosed Nuclei (%),[10],7%
same,Population Tubulin-Different-Phenotype (%),[10],14%
same,Total Cell Count,[10],769
same,Population Apoptotic (%),[11],36%
same,Population Fragmented Nuclei (%),[11],16%
same,Population Healthy Nuclei (%),[11],73%
same,Population Hoechst High Intensity Objects (%),[11],7%
same,Population Membrane Permeable-Phenotype (%),[11],0%
same,Population Mitochondria Different-Phenotype (%),[11],42%
same,Population Mitotic Cells (%),[11],63%
same,Population Normal (%),[11],92%
same,Population Pyknosed Nuclei (%),[11],9%
same,Population Tubulin-Different-Phenotype (%),[11],19%
same,Total Cell Count,[11],412
same,Population Apoptotic (%),[12],28%
same,Population Fragmented Nuclei (%),[12],13%
same,Population Healthy Nuclei (%),[12],74%
same,Population Mitochondria Different-Phenotype (%),[12],43%
same,Population Mitotic Cells (%),[12],71%
same,Population Pyknosed Nuclei (%),[12],12%
same,Population Tubulin-Different-Phenotype (%),[12],15%
same,Total Cell Count,[12],398

# Reference: ChEMBL document CHEMBL5058577, “EUbOPEN Chemogenomics Library 2 (Multiplex)” (2022)
